The text below walks through data of ChEMBL document CHEMBL1649290, “Correlation of in vitro activity, serum levels, and in vivo efficacy of posaconazole against Rhizopus microsporus in a murine disseminated infection” (Antimicrob Agents Chemother, 2009).

≈ marks a conversion by molar mass, not a printed value. Calls of active or inactive are those of the source. The rule behind the calls is not given here.

A short description of data set [1]: Antifungal activity against Rhizopus microsporus FMR 3542 by broth microdilution method. The class given is functional. In outline:
(§1)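 CLSI broth microdilution reference method for molds, run on clinical R. microsporus isolates. Isolates were stored at −80°C and subcultured on potato dextrose agar at 35°C before testing. Breakpoints: intermediate 2 μg/ml, resistant ≥4 μg/ml.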

The nature of data set [2]: Antifungal activity against Rhizopus microsporus IHEM 18821 by broth microdilution method. The class given is functional. The essentials:
(§2)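 Clinical isolates kept at −80°C and subcultured on potato dextrose agar at 35°C before testing. MICs were determined by broth microdilution following the CLSI reference guidelines for filamentous fungi (molds), as part of a 15-strain panel tested against seven antifungal agents.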

A short description of data set [3]: Antifungal activity against Rhizopus microsporus IHEM 9503 by broth microdilution method. The class given is functional. The essentials: as §2
Data set [4] can be described thus: Antifungal activity against Rhizopus microsporus IHEM 4770 by broth microdilution method. The class given is functional. In outline:
as §2

Data set [5] is described as follows: Antifungal activity against Rhizopus microsporus IHEM 13311 by broth microdilution method. The class given is functional. In outline: as §2
Data set [6] is described as follows: Antifungal activity against Rhizopus microsporus UTHSC R-3466 by broth microdilution method. The class given is functional. The essentials:
as §1

The nature of data set [7]: Antifungal activity against Rhizopus microsporus IHEM 15210 by broth microdilution method. The class given is functional. The essentials: as §2
Data set [8] in a line: Antifungal activity against Rhizopus microsporus CBS 102277 by broth microdilution method. The class given is functional. The essentials:
as §1

Data set [9] can be described thus: Antifungal activity against Rhizopus microsporus UTHSC 01-983 by broth microdilution method. The class given is functional. The essentials: as §1
A short description of data set [10]: Antifungal activity against Rhizopus microsporus UTHSC 03-1802 by broth microdilution method. The class given is functional. The essentials:
as §2

Data set [11] is described as follows: Antifungal activity against Rhizopus microsporus UTHSC 04-3294 by broth microdilution method. The class given is functional. In outline:
as §2

The nature of data set [12]: Antifungal activity against Rhizopus microsporus IHEM 13267 by broth microdilution method. The class given is functional. The essentials:
as §2

The nature of data set [13]: Antifungal activity against Rhizopus microsporus UTHSC 07-371 by broth microdilution method. The class given is functional. In outline: as §2
The nature of data set [14]: Antifungal activity against Rhizopus microsporus IHEM 10123 by broth microdilution method. The class given is functional. The essentials:
as §2

The nature of data set [15]: Antifungal activity against Rhizopus microsporus IHEM 5234 by broth microdilution method. The class given is functional. In outline: as §1
Data set [16] is described as follows: Drug level in serum of OF1 mouse infected with Rhizopus microsporus UTHSC 01-983 at 20 mg/kg, po BID for 5 days measured after 3 hrs post last dose. The class given is ADME, organism-based. On the set-up: dose 20 mg/kg, route oral. To be noted: read-out: Drug uptake. In outline:
(§3)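 Immunosuppressed OF1 mice were infected i.v. (5 per group) and dosed orally at 40 mg/kg once daily or 20 mg/kg twice daily for 5 days. Sera were taken 3 h and 24 h after the last dose. Drug was measured by agar bioassay with Candida parapsilosis ATCC 22019 in yeast nitrogen broth, against standards of 0.125–10 μg/ml. Samples were run in duplicate, and the mean of four zone readings was read from the standard curve.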

Data set [17] relates to Rhizopus microsporus. As to the kind of experiment: Antifungal activity against Rhizopus microsporus UTHSC 01-983 infected in OF1 mouse assessed as reduction in fungal load in brain at 20 mg/kg, QD for 5 days. The class given is functional, organism-based. On the set-up: dose 20 mg/kg.
The nature of data set [18]: Drug level in serum of OF1 mouse infected with Rhizopus microsporus FMR 3542 at 40 mg/kg, po QD measured after 24 hrs post last dose. The class given is ADME, organism-based. On the set-up: dose 40 mg/kg, route oral. The note with it: read-out: Drug uptake. In outline: as §3
Data set [19] can be described thus: Drug level in serum of OF1 mouse infected with Rhizopus microsporus FMR 3542 at 20 mg/kg, po BID for 5 days measured after 3 hrs post last dose. The class given is ADME, organism-based. Details: dose 20 mg/kg, route oral. The note with it: read-out: Drug uptake. In outline: as §3
Data set [20] has as its system Rhizopus microsporus. As to the kind of experiment: Antifungal activity against Rhizopus microsporus IHEM 4770 infected in OF1 mouse assessed as reduction in fungal load in brain at 40 mg/kg, QD for 5 days. The class given is functional, organism-based. Details: dose 40 mg/kg. The essentials:
(§4)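 Male OF1 mice (30 g) were immunosuppressed 1 day before infection with cyclophosphamide 200 mg/kg i.p. plus 5-fluorouracil 150 mg/kg i.v., then given 2 × 10^3 CFU i.v. (IHEM 4770: 1 × 10^4 CFU). Oral dosing was 40 mg/kg once daily or 20 mg/kg twice daily, starting 24 h post-challenge; ceftazidime s.c. was given on days 1–7. […], 10 mice per group were killed, and brain and kidney homogenates were plated on PDA (18–24 h, 35°C) for CFU.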

Data set [21] is described as follows: Drug level in serum of OF1 mouse infected with Rhizopus microsporus FMR 3542 at 20 mg/kg, po BID for 5 days measured after 24 hrs post last dose. On the set-up: dose 20 mg/kg, route oral. The class given is ADME, organism-based. The note with it: read-out: Drug uptake. The essentials: as §3
Data set [22] can be described thus: Drug level in serum of OF1 mouse infected with Rhizopus microsporus UTHSC 01-983 at 20 mg/kg, po BID for 5 days measured after 24 hrs post last dose. The class given is ADME, organism-based. To be noted: read-out: Drug uptake. Details: dose 20 mg/kg, route oral. The essentials: as §3
Data set [23] in a line: Drug level in serum of OF1 mouse infected with Rhizopus microsporus UTHSC 01-983 at 40 mg/kg, po QD for 5 days measured after 24 hrs post last dose. On the set-up: dose 40 mg/kg, route oral. The note with it: read-out: Drug uptake. The class given is ADME, organism-based. The essentials:
as §3

The test system of data set [24] is Rhizopus microsporus. As to the kind of experiment: Antifungal activity against Rhizopus microsporus IHEM 4770 infected in OF1 mouse assessed as reduction in fungal load in brain at 20 mg/kg, QD for 5 days. The class given is functional, organism-based. On the set-up: dose 20 mg/kg.
Data set [25] is described as follows: Drug level in serum of OF1 mouse infected with Rhizopus microsporus UTHSC 01-983 at 40 mg/kg, po QD for 5 days measured after 3 hrs post last dose. The class given is ADME, organism-based. On the set-up: dose 40 mg/kg, route oral. To be noted: read-out: Drug uptake. The essentials: as §3
Data set [26] relates to Rhizopus microsporus. As to the kind of experiment: Antifungal activity against Rhizopus microsporus UTHSC R-3466 infected in OF1 mouse assessed as reduction in fungal load in kidney at 20 mg/kg, QD for 5 days. The class given is functional, organism-based. On the set-up: dose 20 mg/kg.
Data set [27] can be described thus: Drug level in serum of OF1 mouse infected with Rhizopus microsporus FMR 3542 at 40 mg/kg, po QD measured after 3 hrs post last dose. The class given is ADME, organism-based. On the set-up: dose 40 mg/kg, route oral. To be noted: read-out: Drug uptake. The essentials:
as §3

Data set [28] deals with Rhizopus microsporus. Kind of data set: Antifungal activity against Rhizopus microsporus FMR 3542 infected in OF1 mouse assessed as reduction in fungal load in brain at 40 mg/kg, QD for 5 days. On the set-up: dose 40 mg/kg. The class given is functional, organism-based. The essentials: as §4

`C[C@@H]1[C@H](O)[C@@H](C)/C=C/C=C/C=C/C=C/C=C/C=C/C=C/[C@H](O[C@@H]2O[C@H](C)[C@@H](O)[C@H](N)[C@@H]2O)C[C@@H]2O[C@](O)(C[C@@H](O)C[C@@H](O)[C@H](O)CC[C@@H](O)C[C@@H](O)CC(=O)O[C@H]1C)C[C@H](O)[C@H]2C(=O)O`: the MIC in data set [1], in data set [2], in data set [3], in data set [4], in data set [5] and in data set [6] was 0.5 µg/mL (≈ 0.541 µM) in each case. Besides, the MIC in data set [7] was 0.5 µg/mL (≈ 0.541 µM); in data set [8] it was 0.5 µg/mL (≈ 0.541 µM); in data set [9] it was 0.5 µg/mL (≈ 0.541 µM); in [10], 1 µg/mL (≈ 1.08 µM); in data set [11], 1 µg/mL (≈ 1.08 µM); in data set [12], 0.5 µg/mL (≈ 0.541 µM). Further, the MIC in data set [13] worked out at 1 µg/mL (≈ 1.08 µM); in data set [14], 0.5 µg/mL (≈ 0.541 µM); in [15], 0.5 µg/mL (≈ 0.541 µM).
Take `CC[C@@H]([C@H](C)O)n1ncn(-c2ccc(N3CCN(c4ccc(OC[C@@H]5CO[C@@](Cn6cncn6)(c6ccc(F)cc6F)C5)cc4)CC3)cc2)c1=O` [POSACONAZOLE]: the MIC in [1] is 2 µg/mL (≈ 2.85 µM); in data set [2] it was 1 µg/mL (≈ 1.43 µM); in data set [3] it was 0.5 µg/mL (≈ 0.713 µM); in data set [4] it was 2 µg/mL (≈ 2.85 µM); in data set [5] it was 0.5 µg/mL (≈ 0.713 µM); in data set [6], 0.25 µg/mL (≈ 0.357 µM). Also, the MIC in data set [7] is 0.5 µg/mL (≈ 0.713 µM); in [8], 0.5 µg/mL (≈ 0.713 µM); in [9], 0.25 µg/mL (≈ 0.357 µM); in data set [10] it was 0.25 µg/mL (≈ 0.357 µM); in data set [11], 0.25 µg/mL (≈ 0.357 µM); in data set [12] it was 0.5 µg/mL (≈ 0.713 µM). The MIC in [13] amounted to 0.25 µg/mL (≈ 0.357 µM); in [14], 1 µg/mL (≈ 1.43 µM); in data set [15], 0.25 µg/mL (≈ 0.357 µM). The concentration at 3 h in [16] turned out to be 7600 ng/mL; in data set [19], 8040 ng/mL; in data set [25], 5960 ng/mL; in [27], 5310 ng/mL. For the same compound, the outcome with Rhizopus microsporus [17], in the data set on Rhizopus microsporus [20], in the data set on Rhizopus microsporus [24], in the data set on Rhizopus microsporus [26] and in the data set on Rhizopus microsporus [28] was Active. Also, the concentration at 24 h in [18] was 950 ng/mL; in data set [21], 2150 ng/mL; in [22], 2040 ng/mL; in [23], 1050 ng/mL.
Regarding `CCC(C)n1ncn(-c2ccc(N3CCN(c4ccc(OCC5COC(Cn6cncn6)(c6ccc(Cl)cc6Cl)O5)cc4)CC3)cc2)c1=O` (stereo not drawn), the MIC in data set [1] came out at 1 µg/mL (≈ 1.42 µM); in [2], 2 µg/mL (≈ 2.83 µM); in data set [3], 4 µg/mL (≈ 5.67 µM); in [4], 2 µg/mL (≈ 2.83 µM); in data set [5], 1 µg/mL (≈ 1.42 µM); in [6], 1 µg/mL (≈ 1.42 µM). Besides, the MIC in [7], in [8], in data set [9], in data set [10], in data set [11] and in data set [12] was 1 µg/mL (≈ 1.42 µM) throughout. The values for the MIC in data set [13], in data set [14] and in data set [15] were 1 µg/mL (≈ 1.42 µM), 2 µg/mL (≈ 2.83 µM) and 1 µg/mL (≈ 1.42 µM), respectively.
As to `C[C@@H](c1ncncc1F)[C@](O)(Cn1cncn1)c1ccc(F)cc1F`, the MIC in [1], in data set [6], in [8], in data set [9] and in [15] was 4 µg/mL (≈ 11.5 µM) throughout.
